Data on 3 compounds can be found in paper PMC9671271 (ACS infectious diseases, 2022).

The subject of data set [1] is C. albicans cells. Nature of the data set: Propidium iodide membrane permeability assay, confocal microscopy, yeast form. It counts as cell-based, Candida albicans SC5314. As to conditions: for membrane disruption (PI leakage): 12.5 μM Hist-5, 7.5 μM PI, 5 min, RT, PPB.
The test system of data set [2] is C. albicans cells. Particulars: acid form of ZQ; stated as known, no reference given; cited from earlier work.
The subject of data set [3] is C. albicans. Kind of data set: Two-dimensional broth microdilution checkerboard assay. Type of data set: cell-based, Candida albicans SC5314.
The subject of data set [4] is C. albicans hyphae. Kind of data set: Propidium iodide membrane permeability assay, hyphal form. It counts as cell-based, Candida albicans SC5314. In a few lines: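 Colony from YPD agar (30 °C, 24 h) grown 24 h in SD+ at 30 °C, 200 rpm, then diluted to OD600 0.1 in SD+ with 12.5 mM N-acetylglucosamine and grown 24 h at 37 °C, 200 rpm. Cells pelleted and resuspended in PPB pH 7.4, then given 12.5 μM test peptide, 7.5 μM PI, ± ZnCl2 (0.5, 1, 2 eq). Confocal imaging at 5 min, RT; PI excitation 488 nm, emission 600–700 nm.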

Data set [5] can be described thus: Circular dichroism titration for Zn-induced dimerization/aggregation. Type of data set: physicochemical. As to conditions: CD, 0-50 μM Hist-5 with 250 μM ZnCl2, PPB (198 nm) or 98% TFE (222 nm), 25 °C; ellipticity linear up to 50 μM. In general terms: Circular dichroism is widely used to follow secondary structure.

Regarding `O=C(O)CN(CCN(CC(=O)O)CC(=O)O)CC(=O)O` [EDTA, ethylenediaminetetraacetic acid], the “PI uptake into the cytosol” value in data set [1] (cells treated with EDTA and PI only, no peptide (Figure S14)) was “not observed”.

Consider `Cc1ccc(S(=O)(=O)Nc2cc(OCC(=O)O)cc3ccc(C)nc23)cc1` [ZQ, 2-methyl-8-(toluene-p-sulfonamido)-6-quinolyloxyacetic acid], for which the membrane permeability entry in data set [2] is “poor membrane permeability”.

As for “DSHAKRHHGYKRKFHEKHHSHRGY [Hist-5, Histatin-5]”, in data set [3] (Zn^2+ concentration surpassing the Hist-5 concentration (Figure S9)), the “effect of Zn^2+ on fungicidal activity” value is “switched from promoting Hist-5 fungicidal activity to inhibiting it”. Further, in data set [3] (sub-inhibitory concentrations of Hist-5, strongest at 1:2 Zn^2+ to peptide (Figure S9)), the “effect of Zn^2+ supplementation on peptide activity” value is recorded as “increase in peptide activity”. Further, the figures for the “membrane disruption (PI leakage)” value in data set [1] (no added Zn^2+), in data set [1] (one or more molar equivalents of Zn^2+) and in data set [1] (submolar equivalents of Zn^2+) were “allows leakage of PI into the cytosol”, “did not cause dye leakage” and “internalization of PI”, respectively. Besides, the “membrane activity on hyphae (PI leakage)” value in data set [4] (12.5 μM Hist-5, 7.5 μM PI, with Zn^2+ supplementation) is “protective effect against Hist-5-induced membrane disruption”; in data set [4] (12.5 μM Hist-5 alone, 7.5 μM PI, 5 min, RT, PPB) it was “able to permeabilize the cell membrane”. Besides, in data set [5], the Zn-induced peptide dimerization/aggregation entry was “dimerization/aggregation is not occurring”.
